# Hits are enriched below; roughly 1.2% of the tested compounds scored in any of these assays.
# Runt-SMMHC FRET = blocks binding of human RUNX1 Runt domain to CBFb-SMMHC; Cerulean-Runt/Venus-CBFb-SMMHC FRET ratio 530/480, 1 h; inhibition, % at 20 µM; Q01196+Q13951; hit rate 0.74% among 220,000; AID 1434;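 active means mean inhibition across duplicate retests at 20 µM reaching about 50%, limit read from the data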;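 further: 0% = DMSO wells and 100% = wells with excess untagged CBFb-SMMHC; inhibitors lower the FRET ratio by blocking Runt binding to CBFb-SMMHC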
# Target sequence (Q01196 whole entry, looked up, the tested form may be a part): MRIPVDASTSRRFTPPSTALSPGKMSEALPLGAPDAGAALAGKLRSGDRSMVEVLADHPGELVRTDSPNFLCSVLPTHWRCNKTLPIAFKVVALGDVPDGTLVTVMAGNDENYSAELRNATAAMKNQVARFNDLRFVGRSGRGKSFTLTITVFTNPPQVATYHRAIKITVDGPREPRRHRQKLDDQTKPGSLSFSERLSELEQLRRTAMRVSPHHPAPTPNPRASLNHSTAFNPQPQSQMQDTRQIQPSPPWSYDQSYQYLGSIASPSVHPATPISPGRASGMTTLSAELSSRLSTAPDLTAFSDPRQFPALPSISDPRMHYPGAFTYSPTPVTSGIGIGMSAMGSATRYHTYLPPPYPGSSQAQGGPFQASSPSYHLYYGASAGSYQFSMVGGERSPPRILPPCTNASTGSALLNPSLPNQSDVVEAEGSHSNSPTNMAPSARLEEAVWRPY
# Target sequence (Q13951 whole entry, looked up, the tested form may be a part): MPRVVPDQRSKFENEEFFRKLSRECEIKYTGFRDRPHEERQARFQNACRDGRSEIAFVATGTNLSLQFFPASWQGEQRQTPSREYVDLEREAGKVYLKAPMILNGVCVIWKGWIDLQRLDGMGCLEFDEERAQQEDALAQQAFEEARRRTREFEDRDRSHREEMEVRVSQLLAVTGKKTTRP
# RanGTP-Impb inh = inhibitors of RanGTP-importin-beta interaction, primary screen, biochemical, FRET, CFP-Ran, YFP-importin-beta, homogeneous | cell-free CFP-Ran/YFP-importin-beta FRET ratio | inhibition, % (concentration not given with the values) | hit rate 1.1% among 300,000 | AID 2216;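 active means more than half of the replicate wells show a fall in the fluorescence ratio signal beyond about 16%, limit read from the data, passing the limit was not always enough; inconclusive means exactly half of the replicate wells pass the set limit; inactive means fewer than half of replicates pass the limit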;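 further: 0% = DMSO wells and 100% = Ran loaded with GDP instead of GTP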
# Runt-CBFb FRET = Runt domain-CBFb interaction inhibition. Cerulean-Runt/Venus-CBFb FRET ratio 530/480, 1 h. inhibition, % at 20 µM. hit rate 0.46% among 220,000. AID 1496;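 active means inhibition over about 50% at 20 µM in the single-dose screen, limit read from the data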;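 further: 0% = DMSO wells and 100% = excess unlabeled CBFb competitor control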
#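 Schedule: protein complex preformed 1 h, compound exposure 1 h, room temperature, dark; test system: Cerulean-labeled Runt domain protein; amount: 100 nM per protein; buffer or medium: Tris 50 mM pH 7.5, KCl, K2SO4, 0.01% BSA; read-out: loss of energy transfer signal; detection: FRET fluorescence; controls: 5 µM unlabeled CBFb as full-inhibition high control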
# CaV13 FRET inh = Primary screen for inhibitors of IQ motif and Ca2+-dependent inactivation inhibitor domain binding in CACNA1D, Förster resonance energy transfer in living cells, …. HEK cells, CFP/YFP FRET ICDI-IQ, plate reader, 10 min; percent FRET-ratio fall versus neutral wells. inhibition, % at 12.3 µM. hit rate 0.098% among 340,000;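 active means mean replicate inhibition of at least 30% and at least 1% of replicates passing that level; inconclusive means only one of the two criteria is met; inactive means neither criterion is met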;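 further: 0% = median of the neutral control wells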
# * = called active by the depositor; ? = inconclusive; . = not tested or not shown; + = active, no number.
SMILES,Runt-SMMHC FRET,RanGTP-Impb inh,Runt-CBFb FRET,CaV13 FRET inh
N#Cc1c(C(F)(F)F)cc(=O)n2c1[nH]c1ccccc12,.,91*,.,4
CC(=O)c1cc2cc(O)ccc2o1,70*,-3,32,-5
COc1ccc(-c2sc(Nc3ccccc3)n[n+]2-c2ccc(F)cc2)c(C)c1C,.,2,.,-5
CCCCCCc1cc2cc(C(=O)Nc3ccccc3OC)c(=O)oc2cc1O,63*,93*,133*,-8
N#Cc1ccc(Oc2cnccn2)cc1,.,27*,.,-2
C=CCn1c(=N)c(C#N)cc2c(=O)n3ccccc3nc21,75*,+,-1,33*
COc1ccc(NC(=O)CSc2nc(O)cc(=O)n2-c2ccc(OC)cc2)cc1,.,-2,.,-8
COCCNC(=O)C1CCCN(C(=O)c2sccc2C)CC1 (centres undefined),.,.,.,-6
CCn1nc(NC(=O)c2ccncc2)c2cc3cc(C)ccc3nc21,22,12,8,.
O=C1c2ccccc2C(=O)N1CCCCN(C(=O)c1ccco1)c1ccc(Cl)cc1,-2,5,-4,.
Cc1ccc(S(=O)(=O)c2cc3c(=O)n4ccccc4nc3n(Cc3ccco3)c2=N)cc1C,-14,76*,14,.
Cc1cccn2c(=O)c(/C=C(\C#N)C(=O)NCc3ccco3)c(N3CCCC(C)C3)nc12 (centres undefined),.,3,98*,-20
O=C1/C(=C/N(C(=O)c2ccco2)c2ccc(Cl)cc2)Sc2ccccc21,75*,10,21,.
O=C1OCCN1C(=O)[C@H]1[C@H](c2ccc(Cl)cc2)C(c2cccc(Cl)c2)=NN1c1ccccc1,57,30*,28,.
O=C(CN1CCN(c2ccccc2)CC1)Nc1ccccc1C(F)(F)F,-4,1,80*,-2
COc1ccccc1C1SCCN1S(=O)(=O)c1ccccc1 (centres undefined),.,.,.,-8
Cc1ccc(NC(=O)CN2C(=O)S/C(=C/c3ccc(-c4cc(C(=O)O)ccc4C)o3)C2=O)cc1C,-42,36*,13,-8
OC(c1ccccc1)(c1ccccc1)C1CCN(CCCOc2cccc(F)c2)CC1,.,.,.,-10
Cc1ccc2cc3c(NC(=O)c4ccco4)nn(C)c3nc2c1,27,23*,17,-2
CC1=NN(C(C#N)c2ccccc2C)C(C)(C)C1 (centres undefined),2,2,75*,-5
CCOc1ccc(-c2cc(C(=O)NCc3cc(C(F)(F)F)cc(C(F)(F)F)c3)[nH]n2)c(C)c1,.,.,.,-10
COc1ccc(CCC(=O)NNC(=O)c2ccc(F)cc2)cc1,.,1,.,-7
CS(=O)(=O)Nc1cccc(C(=O)CC2(O)C(=O)Nc3ccc(Br)cc32)c1 (centres undefined),1,-2,-2,-6
CCN(CCO)c1nc(NCc2ccccc2)c2cnn(C)c2n1,.,?,.,-8
O=C(Cc1csc(NC(=O)Nc2ccc(Cl)cc2)n1)NCc1cccnc1,.,-3,.,-7
SMILES,Runt-SMMHC FRET,RanGTP-Impb inh,Runt-CBFb FRET,CaV13 FRET inh
CCOC(=O)c1cc(-c2ccccc2)sc1NC(=O)CSc1nnc(N)s1,-1,5,-6,96*
OCC[C@@H]1C[C@H](O)[C@@H](O)[C@@]2(OCCc3cc(C(F)(F)F)ccc32)O1,.,.,.,-3
Cc1ccc(C2C3=C(CC(C)(C)CC3=O)N(CCN3CCOCC3)C3=C2C(=O)CC(C)(C)C3)cc1,79*,125*,10,.
CCNC(=O)/C(C#N)=C/c1c(N2CCN(C)CC2)nc2c(C)cccn2c1=O,.,-56,.,-2
CCCN1C=CC(=C/C=C(\C#N)C(=O)OCC)C=C1,-92,?,-42,.
COc1ccc(-c2c(C)c3ccc(OCC(C)=O)cc3oc2=O)cc1,0,-1,-2,.
COc1ccc2c(CCNC(N)=S)c[nH]c2c1,-1,-18,-1,-6
COCCCn1c(C(=O)NCCC2=CCCCC2)cc2c(=O)n3cccc(C)c3nc21,.,-2,.,-2
COc1cc(C(=O)Nc2ccccc2C(=O)Nc2ccccn2)cc(OC)c1OC,.,5,.,-6
O=C(Nc1ccc2c(c1)OCO2)c1cc(C2CCCCN2S(=O)(=O)c2ccccc2)on1 (centres undefined),.,.,.,-4
COc1ccc(Cn2c(=O)[nH]c3cc(C(=O)N4CCN(c5ccc(C(C)=O)cc5)CC4)ccc3c2=O)cc1,.,4,.,-6
Cc1ccc(NC(=O)C(C)SCc2ccccc2)cc1 (centres undefined),.,0,.,9
CCCCCCc1cc2cc(-c3nnc(-c4ccccc4OC)o3)c(=O)oc2cc1O,58*,136*,18,7
CC(=O)C(Sc1ccc2nnc(-c3cccnc3)n2n1)C(C)=O,-4,0,-2,-7
COc1cccc(C2C(C(=O)c3cc4ccccc4o3)=C(O)C(=O)N2c2cc(C)on2)c1 (centres undefined),.,?,.,-5
COc1cc(NS(=O)(=O)c2ccc(N/C=C\C(=O)c3ccc(F)cc3)cc2)nc(OC)n1,72*,4,29,-3
COc1ccc([C@@H]2[C@H]3CN(C(C)=O)CC=C3C(C#N)=C(N)C2(C#N)C#N)c2ccccc12,11,4,4,-7
CCc1nnc(NS(=O)(=O)c2ccc(NC(=O)Nc3ccc(OC)cc3)cc2)s1,.,-3,.,-20
O=c1[nH]c(N/N=C\c2ccc3c(c2)OCO3)nc2ccccc12,16,16*,37,-4
CCN(CC)c1ccc2cc(C#N)c(=O)oc2c1,92*,115*,82*,+
C=CCn1c2ccccc2c(=O)c2cc(C#CC3(O)CCCCC3)ccc21,.,161*,.,9
COC(=O)C1=C(C(=O)OC)C2C(C)=CC(C)=CN2C(C(=O)OC)=C1C(=O)OC (centres undefined),9,72*,2,-2
COc1ccc(-c2nc3ccc(C(=O)NCC(OC)OC)cc3nc2-c2ccc(OC)cc2)cc1,3,16*,4,-8
COc1ccc2nc3c(cc2c1)c(NC(=O)C1CCCO1)nn3CC(C)C (centres undefined),61*,119*,12,.
CN1C(=O)C(O)(CC(=O)c2cccnc2)c2ccccc21 (centres undefined),-5,1,-2,-4
SMILES,Runt-SMMHC FRET,RanGTP-Impb inh,Runt-CBFb FRET,CaV13 FRET inh
N#C/C(=C/c1ccc(N2CCCCCC2)o1)c1ccc(Cl)cc1,26,33*,28,.
O=C(Nc1nc2c(s1)CN(Cc1ccccc1)CC2)C1CCCC1,118*,-5,53*,-2
Nc1cccc2c1C(=O)N(C(=O)c1cccc(S(=O)(=O)N3CCCC3)c1)C2=O,62*,9,-30,-16
CCCN1C=CC(=CC=C(C#N)C#N)C=C1,-30,34*,-14,-4
COc1cccc(/C(O)=C2/C(=O)C(=O)N(c3cc(C)on3)C2c2cccs2)c1 (centres undefined),145*,1,77*,.
CC(=O)c1cccc(Nc2cc(C)nc3ccccc23)c1,0,1,2,1
COc1ccc(N=Cc2sc(O)c3ccccc23)cc1,-334,0,-66,-9
C/C(CCc1ccc2c(c1)OCO2)=N\N=C1\NC(=O)CC(C(=O)Nc2ccc(Cl)cc2)S1 (centres undefined),1,2,-5,-6
Cc1cccn2c(=O)c3cc(C(=O)NCc4ccc(F)cc4)c(=N)n(CC4CCCO4)c3nc12 (centres undefined),.,185*,.,7

# Source: PubChem
